ChEMBL document CHEMBL1125255, “Romazarit: a potential disease-modifying antirheumatic drug” (J Med Chem, 1991)
pIC50: −log10 of the molar value. Each block holds one compound with its values, some of them ahead of it.

Columns and labels:
[1] = Partition coefficient (logP); assay type: physicochemical; details: octanol/water
Procedure, shortened: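 Compound dissolved in disodium hydrogen phosphate/citric acid buffer pH 7.4 and partitioned against equal volume octan-1-ol. Buffer-phase UV absorbance read before and after partitioning near λmax. P′ from the octanol:buffer absorbance ratio.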

Rattus norvegicus [2] = experiment: Hepatic effect assessed by increase in catalase levels after 14 days of dosing at 60 mg/kg orally.; assay type: functional
Procedure, shortened: (§1)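 Type II collagen arthritis rats, eight per group, given oral sodium salts daily for 14 days. At termination liver homogenized in ice-cold 0.25 M sucrose and spun 2000 rpm 10 min. Catalase followed by decline in A240 from H2O2 breakdown, expressed as first-order rate constant K. Result given as % change versus normals.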

Rattus norvegicus [3] = experiment: Hepatic effect assessed by increase in liver weight after 14 days of dosing at 60 mg/kg orally.; assay type: functional
Procedure, shortened: (§2)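 Type II collagen arthritis rats, eight per group, daily oral dosing as sodium salts in water for 14 days. Liver weight recorded at termination and expressed as percentage change versus normal animals.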

Rattus norvegicus [4] = experiment: Compound was evaluated in developing adjuvant arthritis model rats for its effect on paw edema.; assay type: functional; parameters: concentration or dose not given beside the values
Procedure, shortened: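 Female Allen and Hanbury hooded rats, five per group. Right hind paw injected sc on day 0 with heat-killed M. tuberculosis in paraffin oil (5 mg/mL). Compounds given orally as sodium salts in water. Paw volumes of both hind paws measured days 1–4, 1 h after dosing. Percent inhibition taken from area under the curve of the between-paw volume difference.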

Rattus norvegicus [5] = experiment: Radiographic change was judged in the area of the talus joint, using an arbitrary scoring system upon termination of the test (14 days dosing of 60 mg/kg) in a model of type II collagen arthritis in the rat.; assay type: functional; details: 336 h
Procedure, shortened: (§3)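 Type II collagen arthritis rats, eight per group, oral sodium salts daily from grouping (day 1). Hind limbs X-rayed post mortem. Tibia/talus and tarsus damage scored 0–3 per foot by two observers and averaged; left and right summed (max 6). Compared with arthritic controls by Mann–Whitney U test.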

Rattus norvegicus [6] = experiment: Radiographic change was judged in the area of the tarsus region, using an arbitrary scoring system upon termination of the test (14 days dosing of 60 mg/kg) in a model of type II collagen arthritis in the rat.; assay type: functional; details: 336 h; procedure, shortened: as §3
[7] = molecular target: Prostaglandin G/H synthase 1 (Ovis aries) (UniProt P05979); experiment: Inhibition of prostaglandin synthetase in sheep seminal vesicle
Sequence of Prostaglandin G/H synthase 1 (Ovis aries) (P05979 whole entry, looked up): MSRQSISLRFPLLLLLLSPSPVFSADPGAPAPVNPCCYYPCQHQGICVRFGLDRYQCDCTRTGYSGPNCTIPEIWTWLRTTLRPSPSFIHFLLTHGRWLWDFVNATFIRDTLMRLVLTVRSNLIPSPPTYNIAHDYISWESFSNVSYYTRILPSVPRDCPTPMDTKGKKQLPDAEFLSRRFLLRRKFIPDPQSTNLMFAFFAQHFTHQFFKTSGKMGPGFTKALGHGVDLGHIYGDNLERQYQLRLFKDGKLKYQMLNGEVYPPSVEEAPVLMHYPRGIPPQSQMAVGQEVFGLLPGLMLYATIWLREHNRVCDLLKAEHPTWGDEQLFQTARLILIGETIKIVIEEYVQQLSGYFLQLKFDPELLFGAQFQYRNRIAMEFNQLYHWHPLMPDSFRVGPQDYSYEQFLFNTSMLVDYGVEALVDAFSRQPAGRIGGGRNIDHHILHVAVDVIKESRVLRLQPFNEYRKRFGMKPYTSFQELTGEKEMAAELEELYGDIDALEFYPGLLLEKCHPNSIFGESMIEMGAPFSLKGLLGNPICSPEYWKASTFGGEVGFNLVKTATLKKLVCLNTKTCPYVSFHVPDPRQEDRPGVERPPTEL

Rattus norvegicus [8] = species on record: Rattus norvegicus; experiment: Percent decrease in serum haptoglobin evaluated in a developing adjuvant arthritis model rats.
Rattus norvegicus [9] = experiment: Hepatic effect assessed by increase in catalase levels after 14 days of dosing at 100 mg/kg orally.; assay type: functional; procedure, shortened: as §1
Rattus norvegicus [10] = experiment: Hepatic effect assessed by increase in catalase levels after 14 days of dosing at 20 mg/kg orally.; assay type: functional; procedure, shortened: as §1
Rattus norvegicus [11] = experiment: Hepatic effect assessed by increase in catalase levels after 14 days of dosing at 40 mg/kg orally.; assay type: functional; procedure, shortened: as §1
Rattus norvegicus [12] = experiment: Hepatic effect assessed by increase in liver weight after 14 days of dosing at 100 mg/kg orally.; assay type: functional; procedure, shortened: as §2
Rattus norvegicus [13] = experiment: Hepatic effect assessed by increase in liver weight after 14 days of dosing at 20 mg/kg orally.; assay type: functional; procedure, shortened: as §2
Rattus norvegicus [14] = experiment: Hepatic effect assessed by increase in liver weight after 14 days of dosing at 40 mg/kg orally.; assay type: functional; procedure, shortened: as §2
Rattus norvegicus [15] = experiment: Radiographic change was judged in the area of the talus joint, using an arbitrary scoring system upon termination of the test (14 days dosing of 20 mg/kg)in a model of type II collagen arthritis in the rat.; assay type: functional; details: 336 h; procedure, shortened: as §3
Rattus norvegicus [16] = experiment: Radiographic change was judged in the area of the talus joint, using an arbitrary scoring system upon termination of the test (14 days dosing of 40 mg/kg)in a model of type II collagen arthritis in the rat.; assay type: functional; details: 336 h; procedure, shortened: as §3
Rattus norvegicus [17] = experiment: Radiographic change was judged in the area of the talus joint, using an arbitrary scoring system upon termination of the test (14 days dosing of 60 mg/kg)in a model of type II collagen arthritis in the rat.; assay type: functional; details: 336 h; procedure, shortened: as §3
Rattus norvegicus [18] = experiment: Radiographic change was judged in the area of the tarsus region, using an arbitrary scoring system upon termination of the test (14 days dosing of 100 mg/kg)in a model of type II collagen arthritis in the rat.; assay type: functional; details: 336 h; procedure, shortened: as §3
Rattus norvegicus [19] = experiment: Radiographic change was judged in the area of the talus joint, using an arbitrary scoring system upon termination of the test (14 days dosing of 100 mg/kg)in a model of type II collagen arthritis in the rat.; assay type: functional; details: 336 h; procedure, shortened: as §3
Rattus norvegicus [20] = experiment: Radiographic change was judged in the area of the tarsus region, using an arbitrary scoring system upon termination of the test (14 days dosing of 20 mg/kg)in a model of type II collagen arthritis in the rat.; assay type: functional; details: 336 h; procedure, shortened: as §3
Rattus norvegicus [21] = experiment: Radiographic change was judged in the area of the tarsus region, using an arbitrary scoring system upon termination of the test (14 days dosing of 40 mg/kg)in a model of type II collagen arthritis in the rat.; assay type: functional; details: 336 h; procedure, shortened: as §3
Rattus norvegicus [22] = experiment: Radiographic change was judged in the area of the tarsus region, using an arbitrary scoring system upon termination of the test (14 days dosing of 60 mg/kg)in a model of type II collagen arthritis in the rat.; assay type: functional; details: 336 h; procedure, shortened: as §3
[23] = […] level determined in rat type II collagen arthritis model after 14 days dosing of 100 mg/kg.; assay type: functional
Procedure, shortened: (§4)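 Rat type II collagen arthritis, eight rats per group, daily oral dosing as sodium salts in water for 14 days. Plasma haptoglobin determined at termination and compared with normal and arthritic controls by Student's t test.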

Homo sapiens = species on record: Homo sapiens; experiment: Inhibition of human PGE-2 production.; assay type: functional
Procedure, shortened: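 Human blood mononuclear cells from healthy volunteers stimulated with 2.5 μg/mL phytohaemagglutinin and incubated 24 h with compound (sodium salt). PGE2 measured by RIA.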

[24] = […] level determined in rat type II collagen arthritis model after 14 days dosing of 20 mg/kg.; assay type: functional; procedure, shortened: as §4
[25] = […] level determined in rat type II collagen arthritis model after 14 days dosing of 40 mg/kg.; assay type: functional; procedure, shortened: as §4
[26] = […] level determined in rat type II collagen arthritis model after 14 days dosing of 60 mg/kg.; assay type: functional; procedure, shortened: as §4
Cyclooxygenase = molecular target: T1, Cyclooxygenase (Rattus norvegicus, UniProt P35355+Q63921); experiment: Inhibition of prostaglandin synthetase in rat renal medulla; assay type: functional, tissue-based
T1 sequence (P35355 whole entry): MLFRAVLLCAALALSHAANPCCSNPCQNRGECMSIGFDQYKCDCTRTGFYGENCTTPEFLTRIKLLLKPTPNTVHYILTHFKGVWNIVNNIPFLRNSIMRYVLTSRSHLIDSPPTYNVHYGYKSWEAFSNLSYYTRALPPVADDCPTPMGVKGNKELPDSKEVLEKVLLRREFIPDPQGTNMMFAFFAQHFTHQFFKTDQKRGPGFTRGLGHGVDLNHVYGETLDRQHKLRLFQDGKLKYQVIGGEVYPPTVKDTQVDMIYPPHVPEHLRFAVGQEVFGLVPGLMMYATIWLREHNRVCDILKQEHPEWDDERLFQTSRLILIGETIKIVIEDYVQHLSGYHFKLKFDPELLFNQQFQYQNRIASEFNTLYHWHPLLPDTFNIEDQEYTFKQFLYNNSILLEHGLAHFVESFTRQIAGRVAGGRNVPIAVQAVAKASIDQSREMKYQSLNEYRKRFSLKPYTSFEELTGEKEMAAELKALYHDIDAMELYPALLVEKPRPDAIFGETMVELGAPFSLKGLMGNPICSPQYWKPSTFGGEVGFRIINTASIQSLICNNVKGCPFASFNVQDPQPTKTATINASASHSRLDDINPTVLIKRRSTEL
T1 sequence (Q63921 whole entry): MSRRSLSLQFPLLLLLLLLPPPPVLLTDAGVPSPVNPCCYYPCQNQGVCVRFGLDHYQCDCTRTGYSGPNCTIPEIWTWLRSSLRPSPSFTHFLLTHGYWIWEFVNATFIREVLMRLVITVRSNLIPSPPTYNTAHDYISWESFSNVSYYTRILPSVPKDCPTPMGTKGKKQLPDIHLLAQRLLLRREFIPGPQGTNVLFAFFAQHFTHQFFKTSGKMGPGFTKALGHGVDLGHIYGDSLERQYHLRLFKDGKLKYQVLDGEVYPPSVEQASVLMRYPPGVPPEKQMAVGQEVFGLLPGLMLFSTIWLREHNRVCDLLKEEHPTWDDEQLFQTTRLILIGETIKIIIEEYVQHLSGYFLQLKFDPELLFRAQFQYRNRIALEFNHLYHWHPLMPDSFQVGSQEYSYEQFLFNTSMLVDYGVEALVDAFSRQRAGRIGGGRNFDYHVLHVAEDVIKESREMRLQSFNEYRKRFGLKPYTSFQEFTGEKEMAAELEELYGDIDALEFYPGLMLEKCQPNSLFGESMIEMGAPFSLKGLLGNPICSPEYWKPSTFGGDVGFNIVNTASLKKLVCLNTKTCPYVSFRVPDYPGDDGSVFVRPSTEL
Procedure, shortened: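 Same cyclooxygenase protocol run on rat renal medulla homogenate: 5 min 30 °C preincubation with glutathione 1 mM and adrenaline 625 μM. Prostaglandin/thromboxane area compared with the no-drug control.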

Rattus norvegicus [27] = experiment: Plasma level in type II collagen arthritis model after 14 days of dosing at 100 mg/kg.; assay type: functional, organism-based; parameters: dose 100 mg/kg
Procedure, shortened: (§5)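 Type II collagen arthritis rats dosed orally for 14 days. Plasma drug level measured by reverse-phase C-18 HPLC with UV detection at 282 nm.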

Rattus norvegicus [28] = experiment: Plasma level in type II collagen arthritis model after 14 days of dosing at 20 mg/kg.; assay type: functional, organism-based; parameters: dose 20 mg/kg; procedure, shortened: as §5
Rattus norvegicus [29] = experiment: Plasma level in type II collagen arthritis model after 14 days of dosing at 40 mg/kg.; assay type: functional, organism-based; parameters: dose 40 mg/kg; procedure, shortened: as §5
Rattus norvegicus [30] = experiment: Plasma level in type II collagen arthritis model after 14 days of dosing at 60 mg/kg.; assay type: functional, organism-based; parameters: dose 60 mg/kg; procedure, shortened: as §5
[31] = molecular target: Prostaglandin G/H synthase 1 (Ovis aries) (UniProt P05979); experiment: Inhibition of prostaglandin synthetase in sheep seminal vesicle; remark: listed apart in the source

logP [1]: 1.52
IC50 [7]: 950 µM
Compound: CC(C)(OCc1ccc(-c2ccc(Cl)cc2)cc1)C(=O)O [CLOBUZARIT]
Change (Rattus norvegicus [2]): 164%
Change (Rattus norvegicus [3]): 19%
Inhibition (Rattus norvegicus [4]): 48%
inhibition in vivo at 60 mg/kg (Rattus norvegicus [5]): 64%
inhibition in vivo at 60 mg/kg (Rattus norvegicus [6]): 41%
Decrease (Rattus norvegicus [8]): 31%

logP [1]: 0.34
pIC50 (Homo sapiens): < 3.40
IC50 (Cyclooxygenase): > 300 µM
IC50 [31]: 6500 µM
Compound: Cc1nc(-c2ccc(Cl)cc2)oc1COC(C)(C)C(=O)O [ROMAZARIT]
Change (Rattus norvegicus [9]): 19%
Change (Rattus norvegicus [10]): -51%
Change (Rattus norvegicus [11]): -34%
Change (Rattus norvegicus [2]): -7%
Change (Rattus norvegicus [12]): 13%
Change (Rattus norvegicus [13]): -5%
Change (Rattus norvegicus [14]): -3%
Change (Rattus norvegicus [3]): 4%
Inhibition (Rattus norvegicus [4]): 73%
inhibition in vivo at 20 mg/kg (Rattus norvegicus [15]): 33%
inhibition in vivo at 40 mg/kg (Rattus norvegicus [16]): 40%
inhibition in vivo at 60 mg/kg (Rattus norvegicus [17]): 63%
inhibition in vivo at 100 mg/kg (Rattus norvegicus [18]): 56%
inhibition in vivo at 100 mg/kg (Rattus norvegicus [19]): 82%
inhibition in vivo at 20 mg/kg (Rattus norvegicus [20]): 7%
inhibition in vivo at 40 mg/kg (Rattus norvegicus [21]): 35%
inhibition in vivo at 60 mg/kg (Rattus norvegicus [22]): 46%
Haptoglobin [23]: 0.34 g/L
Haptoglobin [24]: 0.31 g/L
Haptoglobin [25]: 0.43 g/L
Haptoglobin [26]: 0.32 g/L
Plasma level (Rattus norvegicus [27]): 267 µg/mL
Plasma level (Rattus norvegicus [28]): 64 µg/mL
Plasma level (Rattus norvegicus [29]): 102 µg/mL
Plasma level (Rattus norvegicus [30]): 172 µg/mL
Decrease (Rattus norvegicus [8]): 26%
